A short description of test [1]: Binding affinity to methicillin-resistant, heteroresistant vancomycin-intermediate, beta-lactamase-negative Staphylococcus aureus 873 PBP2 by competitive binding assay.
The test system of test [2] is Streptococcus pneumoniae. As to the kind of experiment: Antibacterial activity against penicillin-resistant Streptococcus pneumoniae 1394 by macrodilution method. Format: functional. The gist of the method: (§1)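 CLSI broth macrodilution MICs. The S. aureus set is 5 MRSA strains (hVISA, VISA, VRSA) plus 1 MSSA. The S. pneumoniae set is 7 clonally unrelated clinical isolates, categorised by penicillin G against 2006 CLSI M100-S17 criteria (resistant ≥2 μg/ml, susceptible ≤0.06 μg/ml).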

Test [3] deals with T1, MecA (Staphylococcus aureus, UniProt Q7DHH4).
T1 sequence (Q7DHH4 whole entry): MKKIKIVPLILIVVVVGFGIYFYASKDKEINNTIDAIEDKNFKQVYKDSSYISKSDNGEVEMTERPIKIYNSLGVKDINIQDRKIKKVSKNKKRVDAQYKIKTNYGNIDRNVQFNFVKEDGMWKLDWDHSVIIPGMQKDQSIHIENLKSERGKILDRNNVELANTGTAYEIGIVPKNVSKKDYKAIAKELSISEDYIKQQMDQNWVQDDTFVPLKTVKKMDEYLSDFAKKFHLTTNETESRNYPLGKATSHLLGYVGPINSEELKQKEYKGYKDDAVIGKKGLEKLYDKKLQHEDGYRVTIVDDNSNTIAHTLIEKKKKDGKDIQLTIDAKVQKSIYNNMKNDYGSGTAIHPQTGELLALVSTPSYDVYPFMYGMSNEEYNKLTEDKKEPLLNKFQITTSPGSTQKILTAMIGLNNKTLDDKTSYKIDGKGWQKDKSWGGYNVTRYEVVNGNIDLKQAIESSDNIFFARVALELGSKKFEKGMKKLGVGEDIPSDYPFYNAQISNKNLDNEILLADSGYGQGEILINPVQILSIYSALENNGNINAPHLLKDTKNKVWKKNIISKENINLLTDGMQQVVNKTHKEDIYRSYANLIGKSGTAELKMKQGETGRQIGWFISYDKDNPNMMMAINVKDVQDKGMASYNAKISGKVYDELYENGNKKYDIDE
As to the kind of experiment: Binding affinity to methicillin-, linezolid-resistant, vancomycin-intermediate, beta-lactamase-positive Staphylococcus aureus 2149A PBP2a by competitive binding assay. The gist of the method: (§2)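 MRSA grown in brain heart infusion and harvested in exponential phase (OD600 0.3–0.4). Membranes prepared by lysozyme/lysostaphin/DNase, freeze-thaw and sonication, then ultracentrifugation. Membranes preincubated with clavulanic acid 1 mg/ml to saturate PBPs other than PBP2a. Then β-lactam 10 min at 37°C and Bocillin FL 40 μg/ml, 15 min at 37°C. SDS-PAGE fluorescence; IC50 = 50% inhibition of Bocillin FL binding; 3 isolations.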

Test [4] can be described thus: Binding affinity to methicillin-, linezolid-resistant, vancomycin-intermediate, beta-lactamase-positive Staphylococcus aureus 2149A PBP3 by competitive binding assay.
Test [5] is described as follows: Binding affinity to methicillin-resistant, vancomycin-intermediate, beta-lactamase-positive Staphylococcus aureus 1287 PBP2 by competitive binding assay.
Test [6] can be described thus: Binding affinity to methicillin-, linezolid-resistant, vancomycin-intermediate, beta-lactamase-positive Staphylococcus aureus 2149A PBP1 by competitive binding assay.
In test [7] the test system is Staphylococcus aureus. Description: Antibacterial activity against methicillin-, daptomycin-resistant, vancomycin-intermediate, beta-lactamase-positive Staphylococcus aureus 25 by macrodilution method. It is filed as functional. The gist of the method:
as §1

The subject of test [8] is Streptococcus pneumoniae. Description: Antibacterial activity against penicillin-susceptible Streptococcus pneumoniae 1076 by macrodilution method. It is filed as functional. The gist of the method: as §1
Test [9] is described as follows: Binding affinity to methicillin-resistant, heteroresistant vancomycin-intermediate, beta-lactamase-negative Staphylococcus aureus 873 PBP4 by competitive binding assay.
Test [10] is described as follows: Binding affinity to methicillin-resistant, vancomycin-intermediate, beta-lactamase-positive Staphylococcus aureus 1287 PBP1 by competitive binding assay.
The nature of test [11]: Binding affinity to penicillin-resistant Streptococcus pneumoniae 3413 PBP2A by competitive binding assay. The gist of the method: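 Whole pneumococcal cells were grown to OD600 0.3 in Todd-Hewitt broth plus 0.5% yeast extract, then resuspended in 50 mM NaPO4, pH 7.0. Cells at 10^8 to 5 × 10^8 CFU/ml were exposed to β-lactam for 10 min at 37°C, alongside a reference without drug. They were then labeled with 10 μg/ml Bocillin FL for 15 min at 37°C. Proteins were resolved by SDS-PAGE and fluorescence read at 520 nm. IC50 was taken as 50% inhibition of Bocillin FL binding, from 2 experiments.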

Test [12] can be described thus: Binding affinity to methicillin-, vancomycin-resistant, beta-lactamase-positive Staphylococcus aureus 510 PBP2 by competitive binding assay.
For test [13], the target named is T1, MecA. Description: Binding affinity to methicillin-, vancomycin-resistant, beta-lactamase-positive Staphylococcus aureus 510 PBP2a by competitive binding assay. The gist of the method: as §2
The nature of test [14]: Binding affinity to methicillin-, vancomycin-susceptible Staphylococcus aureus ATCC 29213 PBP4 by competitive binding assay. The gist of the method:
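S. aureus grown in brain heart infusion broth and harvested at OD600 0.3 to 0.4. Membranes were prepared by lysozyme/lysostaphin/DNase I treatment, freeze-thaw, sonication and ultracentrifugation. Membranes (100 μg total protein) were preincubated with β-lactam for 10 min at 37°C, then labeled with 40 μg/ml Bocillin FL for 15 min at 37°C. SDS-PAGE with fluorescence imaging at 520 nm. IC50 is 50% inhibition of Bocillin FL binding; 3 membrane isolations.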

Test [15] in a line: Binding affinity to against methicillin-, daptomycin-resistant, vancomycin-intermediate, beta-lactamase-positive Staphylococcus aureus 25 PBP1 by competitive binding assay. The gist of the method: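 MRSA strain harvested in stationary phase (OD600 >2.00). Membranes prepared by enzymatic lysis, freeze-thaw, sonication and ultracentrifugation, then preincubated with clavulanic acid 1 mg/ml. β-Lactam competition 10 min at 37°C, then Bocillin FL 40 μg/ml, 15 min at 37°C. SDS-PAGE, 520 nm imaging; IC50 = 50% inhibition of Bocillin FL labeling; 3 membrane isolations.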

Molecules are shown by their SMILES. ≈ marks a conversion by molar mass, not a printed value.

A word on the IC50: it is the midpoint of a concentration-inhibition curve. As a reminder, the MIC is the least concentration at which growth counts as inhibited. The low end stands for a more susceptible organism, the high end for a less susceptible organism.

Consider `CO/N=C(\C(=O)N[C@@H]1C(=O)N2C(C(=O)O)=C(COC(C)=O)CS[C@H]12)c1csc(N)n1` [CEFOTAXIME], for which the half-maximal inhibitory concentration (IC50) was 0.5 µg/mL (≈ 1.1 µM) in test [1]; over 281 µM in [3]; 2 µg/mL (≈ 4.39 µM) in [4]; 1 µg/mL (≈ 2.2 µM) in test [5]; 4 µg/mL (≈ 8.78 µM) in test [6]; over 128 µg/mL in test [9]. Also, the 50% inhibitory concentration (IC50) in test [10] is 1 µg/mL (≈ 2.2 µM); in test [11], 0.25 µg/mL (≈ 0.549 µM); in [12] it was 0.25 µg/mL (≈ 0.549 µM); in test [13], 2.2 µM; in test [14], over 8 µg/mL; in [15], 16 µg/mL (≈ 35.1 µM). The MIC is 4 µg/mL (≈ 8.78 µM) in [2], over 64 µg/mL in [7] and 0.03 µg/mL (≈ 0.0659 µM) in test [8].
For `CO/N=C(\C(=O)N[C@@H]1C(=O)N2C(C(=O)O)=C(CSc3nc(=O)c(O)nn3C)CS[C@H]12)c1csc(N)n1` [CEFTRIAXONE], the half-inhibitory concentration (IC50) in [1] was 0.5 µg/mL (≈ 0.902 µM); in test [3], 3.61 µM; in test [4], 2 µg/mL (≈ 3.61 µM); in test [5], 1 µg/mL (≈ 1.8 µM); in test [6] it was 4 µg/mL (≈ 7.21 µM); in test [9], over 128 µg/mL. The half-maximal inhibitory concentration (IC50) was 1 µg/mL (≈ 1.8 µM) in test [10]; 1 µg/mL (≈ 1.8 µM) in test [11]; 0.25 µg/mL (≈ 0.451 µM) in [12]; 1.8 µM in test [13]; over 8 µg/mL in test [14]; 16 µg/mL (≈ 28.9 µM) in test [15]. Also, the MIC is 2 µg/mL (≈ 3.61 µM) in test [2], over 64 µg/mL in test [7] and 0.03 µg/mL (≈ 0.0541 µM) in test [8].
As for `CC1(C)S[C@@H]2[C@H](NC(=O)Cc3ccccc3)C(=O)N2[C@H]1C(=O)O` [PENICILLIN G], the IC50 in test [1] is 0.5 µg/mL (≈ 1.5 µM); in test [3] it was 5.98 µM; in [4], 2 µg/mL (≈ 5.98 µM); in test [5], 4 µg/mL (≈ 12 µM); in [6] it was 2 µg/mL (≈ 5.98 µM); in test [9], over 128 µg/mL. The half-maximal inhibitory concentration (IC50) in [10] is 4 µg/mL (≈ 12 µM); in test [12], 64 µg/mL (≈ 191 µM); in [13], 191 µM; in test [14], over 8 µg/mL; in test [15] it was 0.5 µg/mL (≈ 1.5 µM). Besides, the minimum inhibitory concentration (MIC) in test [2] was 4 µg/mL (≈ 12 µM); in test [7] it was 64 µg/mL (≈ 191 µM); in [8] it was 0.03 µg/mL (≈ 0.0897 µM).
